Laboratory results taken from ChEMBL document CHEMBL1127313, “The discovery of sulfonamide endothelin antagonists and the development of the orally active ETA antagonist 5-(dimethylamino)-N-(3,4-dimethyl-5-isoxazolyl)-1-naphthalenesulf onamide” (J Med Chem, 1994).
pIC50: −log10 of the molar value.

Assays:
[1] = system: A10; experiment: Ability to inhibit [125I]ET1 binding to vascular smooth muscle (vsm)- A10 cells; type: functional, cell-based; details: Rattus norvegicus
How it was run: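 Intact rat vsm-A10 cells: confluent cells scraped, pelleted, resuspended in PBS with 0.1% glucose and 0.1% BSA. Bound and free ligand separated by filtration; bound radioactivity counted by scintillation; IC50 reported.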

[2] = biological target: T1, Endothelin-1 receptor (Homo sapiens) (UniProt P25101); details: Oryctolagus cuniculus
T1 sequence (whole entry): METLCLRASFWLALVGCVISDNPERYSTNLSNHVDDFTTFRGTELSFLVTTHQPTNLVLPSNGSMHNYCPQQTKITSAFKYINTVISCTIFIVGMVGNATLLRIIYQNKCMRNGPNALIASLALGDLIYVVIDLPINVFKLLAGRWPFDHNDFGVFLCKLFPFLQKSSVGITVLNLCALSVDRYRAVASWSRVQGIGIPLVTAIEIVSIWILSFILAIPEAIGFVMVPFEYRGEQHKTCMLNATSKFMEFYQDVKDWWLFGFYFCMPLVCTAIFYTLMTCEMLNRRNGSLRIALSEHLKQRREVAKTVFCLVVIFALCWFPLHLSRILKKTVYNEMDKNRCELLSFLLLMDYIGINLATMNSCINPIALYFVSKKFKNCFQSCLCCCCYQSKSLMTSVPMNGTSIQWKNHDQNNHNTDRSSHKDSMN

[3] = system: Rattus norvegicus; experiment: Antihypertensive activity administered orally at […] was determined in vivo in rats; type: functional
How it was run: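 Uninephrectomized rats implanted with a DOCA pellet and given saline to drink develop hypertension. Single 100 µmol/kg oral dose in 5% NaHCO3 given at time 0, with a vehicle group. Mean arterial pressure followed over 24 h as % change from pre-dose control; mean ± SEM, n = 6 animals.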

`Nc1ccc(S(=O)(=O)Nc2cc(-c3ccccc3)no2)cc1` was tested, and the pIC50 [1] was < 4.49.

`Cc1noc(NS(=O)(=O)c2cccc3c(O)cccc23)c1C` gave a K Bapp [2] of 100 µM.

Work on `Cc1noc(NS(=O)(=O)c2cccc3c(N(C)C)cccc23)c1C` [BMS-182874] yielded a Mean arterial blood pressure [3] of 45.8 mmHg.

`CCCCCc1cc(NS(=O)(=O)c2ccc(N)cc2)on1` was tested, and the pIC50 [1] was < 4.49.
